According to ChEMBL document CHEMBL2401700, “Discovery of TD-8954, a clinical stage 5-HT(4) receptor agonist with gastrointestinal prokinetic properties” (Bioorg Med Chem Lett, 2013):
Activity calls are given as the source filed them. The calls are words filed in the database; no cut-off is given here.

Experiments:
[1] = Half life in Sprague-Dawley rat at 5 mg/kg, po; type: ADME, organism-based; parameters: dose 5 mg/kg, route oral; conditions: in vivo
[2] = Cmax in beagle dog at 2 mg/kg, po; type: ADME, organism-based, Canis lupus familiaris; parameters: dose 2 mg/kg, route oral; conditions: in vivo
[3] = Cardiotoxicity in dog coronary artery assessed as coronary artery constriction; type: toxicity, tissue-based, Canis lupus familiaris
Rattus norvegicus [4] = assay: Agonist activity at 5HT4 receptor in ID dosed rat assessed as dose required to cause esophageal relaxation of 0.1 mm; type: functional
How it was run: (§1)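 Anesthetized rats dosed intraduodenally over about 0.01–10 mg/kg. Esophageal relaxation was tracked by digital sonomicrometry as the change in inter-crystal distance (mm), n = 4–6. An ED50 was derived from the dose–response, and the dose giving a 0.1 mm relaxation response was calculated.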

Cavia porcellus = assay: Prokinetic activity at guinea pig colonic transit model assessed as reduction in time taken for excretion of first pellet at 0.03 mg/kg, sc by carmine red dye-based assay relative to vehicle-treated control; type: functional; parameters: scale not given: the % may be the effect or the level left; conditions: route subcutaneous
How it was run: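 Conscious guinea pigs given sc doses of 0.03, 0.3 or 3 mg/kg or vehicle (2 mL/kg), n = 9–22 per group. Colonic transit was measured as time to excretion of the first fecal pellet containing carmine red dye marker. Compared with vehicle by ANOVA with Dunnett's post-hoc test, p < 0.05.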

[5] = biological target: T1, 5-hydroxytryptamine receptor 3A (Homo sapiens, UniProt P46098); assay: Binding affinity to human recombinant 5HT3 receptor
T1 sequence (P46098 whole entry): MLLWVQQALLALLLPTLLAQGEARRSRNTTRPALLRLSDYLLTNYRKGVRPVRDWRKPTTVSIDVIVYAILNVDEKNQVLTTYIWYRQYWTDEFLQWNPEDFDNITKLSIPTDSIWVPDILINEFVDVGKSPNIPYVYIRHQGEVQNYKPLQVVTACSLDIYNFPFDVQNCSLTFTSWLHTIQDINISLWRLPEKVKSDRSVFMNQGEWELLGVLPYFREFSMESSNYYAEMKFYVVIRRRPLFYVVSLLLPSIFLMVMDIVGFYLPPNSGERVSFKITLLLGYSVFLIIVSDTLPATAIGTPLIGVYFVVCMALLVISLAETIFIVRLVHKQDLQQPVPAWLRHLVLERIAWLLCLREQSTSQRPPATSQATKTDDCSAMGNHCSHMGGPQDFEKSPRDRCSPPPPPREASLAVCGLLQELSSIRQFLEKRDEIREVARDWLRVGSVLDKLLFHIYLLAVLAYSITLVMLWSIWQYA

[6] = Permeability across human Caco2 cells; type: ADME, cell-based; conditions: Caco-2, read-out: Kp
[7] = Oral bioavailability in Sprague-Dawley rat at 5 mg/kg; type: ADME, organism-based; conditions: in vivo
[8] = biological target: 5-hydroxytryptamine receptor 4 (Homo sapiens, UniProt Q13639); assay: Agonist activity at human recombinant 5HT4 receptor assessed as cAMP accumulation relative to 5-HT; type: functional
How it was run: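 cAMP accumulation in cells expressing human recombinant 5-HT4 receptor, reported as pEC50 with intrinsic activity as % of the maximum response achieved by 5-HT.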

[9] = AUC (0 to t) in beagle dog at 2 mg/kg, po; type: ADME, organism-based, Canis lupus familiaris; parameters: dose 2 mg/kg, route oral; conditions: plasma
[10] = Cardiotoxicity in human coronary artery assessed as coronary artery constriction; type: toxicity, tissue-based
[11] = biological target: 5-hydroxytryptamine receptor 4 (Cavia porcellus) (UniProt O70528)
[12] = AUC (0 to t) in Sprague-Dawley rat at 5 mg/kg, po; type: ADME, organism-based; parameters: dose 5 mg/kg, route oral; conditions: plasma
[13] = biological target: 5-hydroxytryptamine receptor 5A (Homo sapiens) (UniProt P47898); assay: Inhibition of serotonin 5-HT5A receptor (unknown origin) at 1 uM
[14] = Cmax in Sprague-Dawley rat at 5 mg/kg, po; type: ADME, organism-based; parameters: dose 5 mg/kg, route oral; conditions: in vivo
[15] = biological target: 5-hydroxytryptamine receptor 2A (Homo sapiens, UniProt P28223); assay: Inhibition of serotonin 5-HT2A receptor (unknown origin) at 1 uM
[16] = biological target: 5-hydroxytryptamine receptor 1B (Homo sapiens) (UniProt P28222); assay: Inhibition of serotonin 5-HT1B receptor (unknown origin) at 1 uM
[17] = Oral bioavailability in beagle dog at 2 mg/kg; type: ADME, organism-based, Canis lupus familiaris; conditions: in vivo
Homo sapiens = species: Homo sapiens; assay: Increase in bowel movements in healthy human at 0.1 to 20 mg after 24 hrs relative to placebo
[18] = Half life in rat liver micrososmes; type: ADME, Microsome; conditions: liver microsomes
[19] = Elimination half life in healthy human; type: ADME, organism-based; conditions: in vivo, read-out: beta t1/2 (converted)
[20] = biological target: 5-hydroxytryptamine receptor 2B (Homo sapiens, UniProt P41595); assay: Inhibition of serotonin 5-HT2B receptor (unknown origin) at 1 uM
[21] = biological target: T2, 5-hydroxytryptamine receptor 1A (Homo sapiens) (UniProt P08908); assay: Inhibition of serotonin 5-HT1A receptor (unknown origin) at 1 uM
T2 sequence (whole entry): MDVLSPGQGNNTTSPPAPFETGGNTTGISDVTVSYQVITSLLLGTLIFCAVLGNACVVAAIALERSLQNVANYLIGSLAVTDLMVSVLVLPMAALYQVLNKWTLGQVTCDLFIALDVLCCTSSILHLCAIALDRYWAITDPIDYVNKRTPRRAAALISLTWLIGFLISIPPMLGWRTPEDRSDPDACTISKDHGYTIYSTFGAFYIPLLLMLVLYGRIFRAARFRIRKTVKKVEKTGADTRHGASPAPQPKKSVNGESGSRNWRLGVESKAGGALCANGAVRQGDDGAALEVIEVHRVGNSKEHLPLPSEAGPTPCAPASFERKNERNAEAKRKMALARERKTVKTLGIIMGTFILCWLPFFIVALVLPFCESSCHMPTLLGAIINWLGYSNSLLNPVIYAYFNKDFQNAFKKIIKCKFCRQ

[22] = Cardiotoxicity in pig coronary artery assessed as coronary artery constriction; type: toxicity, tissue-based, Sus scrofa
[23] = biological target: T3, 5-hydroxytryptamine receptor 3A (Homo sapiens) (UniProt P46098); assay: Inhibition of serotonin 5-HT3A receptor (unknown origin) at 1 uM
T3 sequence (whole entry): T1 sequence (P46098 whole entry)

Rattus norvegicus [24] = assay: Induction of 5-HT4 receptor-mediated esophageal relaxation in ID dosed rat; type: functional; how it was run: as §1
[25] = biological target: 5-hydroxytryptamine receptor 1D (Homo sapiens, UniProt P28221); assay: Inhibition of serotonin 5-HT1D receptor (unknown origin) at 1 uM
[26] = biological target: 5-hydroxytryptamine receptor 7 (Homo sapiens, UniProt P34969); assay: Inhibition of serotonin 5-HT7 receptor (unknown origin) at 1 uM
[27] = biological target: 5-hydroxytryptamine receptor 6 (Homo sapiens) (UniProt P50406); assay: Inhibition of serotonin 5-HT6 receptor (unknown origin) at 1 uM
[28] = Half life in beagle dog at 2 mg/kg, po; type: ADME, organism-based, Canis lupus familiaris; parameters: dose 2 mg/kg, route oral; conditions: in vivo
[29] = biological target: T4, 5-hydroxytryptamine receptor 2C (Homo sapiens) (UniProt P28335); assay: Inhibition of serotonin 5-HT2C receptor (unknown origin) at 1 uM
T4 sequence (whole entry): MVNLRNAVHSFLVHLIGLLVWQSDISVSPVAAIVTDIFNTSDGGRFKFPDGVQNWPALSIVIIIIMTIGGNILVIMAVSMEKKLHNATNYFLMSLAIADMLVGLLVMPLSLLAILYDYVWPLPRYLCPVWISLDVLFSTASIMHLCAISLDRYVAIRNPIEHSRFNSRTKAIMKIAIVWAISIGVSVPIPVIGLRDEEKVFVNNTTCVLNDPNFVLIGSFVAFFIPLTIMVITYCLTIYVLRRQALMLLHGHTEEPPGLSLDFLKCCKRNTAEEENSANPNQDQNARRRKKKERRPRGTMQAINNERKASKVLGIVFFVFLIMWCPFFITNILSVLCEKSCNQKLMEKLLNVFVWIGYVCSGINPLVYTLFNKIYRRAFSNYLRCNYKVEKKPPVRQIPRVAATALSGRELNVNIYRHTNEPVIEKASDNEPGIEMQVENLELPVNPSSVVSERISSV

5-hydroxytryptamine receptor 1B (Homo sapiens), sequence (P28222 whole entry): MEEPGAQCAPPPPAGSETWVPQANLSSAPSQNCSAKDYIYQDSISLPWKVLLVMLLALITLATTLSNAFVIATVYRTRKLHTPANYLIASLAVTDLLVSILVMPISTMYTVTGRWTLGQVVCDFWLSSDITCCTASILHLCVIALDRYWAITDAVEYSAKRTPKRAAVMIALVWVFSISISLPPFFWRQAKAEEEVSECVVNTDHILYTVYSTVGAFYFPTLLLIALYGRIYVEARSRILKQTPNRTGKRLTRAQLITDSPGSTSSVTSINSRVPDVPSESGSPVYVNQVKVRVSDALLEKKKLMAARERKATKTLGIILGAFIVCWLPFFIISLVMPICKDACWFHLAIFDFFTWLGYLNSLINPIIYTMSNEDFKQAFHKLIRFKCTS
5-hydroxytryptamine receptor 4 (Cavia porcellus), sequence (O70528 whole entry): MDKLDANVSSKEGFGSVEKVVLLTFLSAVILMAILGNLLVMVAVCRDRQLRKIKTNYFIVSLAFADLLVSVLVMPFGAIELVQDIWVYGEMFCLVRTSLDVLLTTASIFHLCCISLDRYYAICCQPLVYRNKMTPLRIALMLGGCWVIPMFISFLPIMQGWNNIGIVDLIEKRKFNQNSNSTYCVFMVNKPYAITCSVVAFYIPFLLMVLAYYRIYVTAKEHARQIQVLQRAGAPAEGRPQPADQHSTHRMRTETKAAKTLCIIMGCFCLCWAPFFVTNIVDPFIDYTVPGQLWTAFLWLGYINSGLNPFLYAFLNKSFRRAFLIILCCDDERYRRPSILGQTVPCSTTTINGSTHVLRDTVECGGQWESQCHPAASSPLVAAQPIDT
5-hydroxytryptamine receptor 2B, sequence (P41595 whole entry): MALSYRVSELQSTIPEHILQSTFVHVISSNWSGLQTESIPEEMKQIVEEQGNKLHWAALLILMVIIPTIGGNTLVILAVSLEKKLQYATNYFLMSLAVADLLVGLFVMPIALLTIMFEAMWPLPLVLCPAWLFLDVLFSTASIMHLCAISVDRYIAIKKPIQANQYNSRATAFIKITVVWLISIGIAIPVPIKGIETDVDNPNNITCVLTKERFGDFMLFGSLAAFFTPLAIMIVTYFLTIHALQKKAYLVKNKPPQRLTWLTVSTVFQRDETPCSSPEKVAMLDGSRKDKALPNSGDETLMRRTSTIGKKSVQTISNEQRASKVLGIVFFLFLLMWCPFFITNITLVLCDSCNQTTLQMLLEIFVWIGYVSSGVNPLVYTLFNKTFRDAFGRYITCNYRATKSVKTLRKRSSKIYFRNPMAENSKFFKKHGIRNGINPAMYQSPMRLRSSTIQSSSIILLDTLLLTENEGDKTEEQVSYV
5-hydroxytryptamine receptor 7, sequence (P34969 whole entry): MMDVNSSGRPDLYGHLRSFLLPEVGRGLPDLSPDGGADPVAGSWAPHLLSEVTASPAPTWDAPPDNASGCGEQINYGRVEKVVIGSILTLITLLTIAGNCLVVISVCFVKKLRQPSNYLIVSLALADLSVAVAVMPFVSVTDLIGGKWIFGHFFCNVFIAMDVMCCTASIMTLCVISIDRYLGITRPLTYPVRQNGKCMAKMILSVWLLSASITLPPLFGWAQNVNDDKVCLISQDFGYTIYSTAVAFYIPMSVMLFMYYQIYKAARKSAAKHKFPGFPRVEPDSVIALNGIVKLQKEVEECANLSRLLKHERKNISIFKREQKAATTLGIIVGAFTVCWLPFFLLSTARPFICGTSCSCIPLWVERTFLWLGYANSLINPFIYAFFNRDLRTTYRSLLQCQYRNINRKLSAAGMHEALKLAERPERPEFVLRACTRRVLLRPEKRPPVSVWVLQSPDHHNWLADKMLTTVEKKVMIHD
5-hydroxytryptamine receptor 1D, sequence (P28221 whole entry): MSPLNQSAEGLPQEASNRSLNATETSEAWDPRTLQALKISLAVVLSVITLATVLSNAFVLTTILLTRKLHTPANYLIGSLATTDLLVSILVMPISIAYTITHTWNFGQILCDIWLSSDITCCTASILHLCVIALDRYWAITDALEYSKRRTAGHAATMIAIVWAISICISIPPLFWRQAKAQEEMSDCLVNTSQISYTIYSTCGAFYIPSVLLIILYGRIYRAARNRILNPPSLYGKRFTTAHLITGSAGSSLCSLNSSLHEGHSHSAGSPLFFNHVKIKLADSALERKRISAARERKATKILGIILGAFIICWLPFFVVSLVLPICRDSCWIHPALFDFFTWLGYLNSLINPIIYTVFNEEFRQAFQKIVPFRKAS
5-hydroxytryptamine receptor 5A (Homo sapiens), sequence (P47898 whole entry): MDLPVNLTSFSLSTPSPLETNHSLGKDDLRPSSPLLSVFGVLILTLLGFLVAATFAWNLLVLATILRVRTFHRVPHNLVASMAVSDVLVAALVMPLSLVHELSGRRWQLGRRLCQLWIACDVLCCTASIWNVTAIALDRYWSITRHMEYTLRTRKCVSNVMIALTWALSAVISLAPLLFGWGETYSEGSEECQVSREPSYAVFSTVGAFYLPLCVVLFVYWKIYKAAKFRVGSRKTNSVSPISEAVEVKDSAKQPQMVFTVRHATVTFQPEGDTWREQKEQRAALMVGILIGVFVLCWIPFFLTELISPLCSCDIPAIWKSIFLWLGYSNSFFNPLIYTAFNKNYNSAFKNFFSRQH
5-hydroxytryptamine receptor 6 (Homo sapiens), sequence (P50406 whole entry): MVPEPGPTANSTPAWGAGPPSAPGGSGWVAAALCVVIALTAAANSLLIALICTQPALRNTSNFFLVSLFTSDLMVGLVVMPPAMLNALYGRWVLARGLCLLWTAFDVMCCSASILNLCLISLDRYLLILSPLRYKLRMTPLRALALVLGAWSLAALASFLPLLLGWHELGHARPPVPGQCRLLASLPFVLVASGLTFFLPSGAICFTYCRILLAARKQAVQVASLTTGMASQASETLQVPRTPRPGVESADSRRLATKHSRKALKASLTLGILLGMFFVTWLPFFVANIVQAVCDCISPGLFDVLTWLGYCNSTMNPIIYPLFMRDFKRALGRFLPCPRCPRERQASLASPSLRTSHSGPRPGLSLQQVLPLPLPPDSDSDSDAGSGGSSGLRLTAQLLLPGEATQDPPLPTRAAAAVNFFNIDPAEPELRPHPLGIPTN
5-hydroxytryptamine receptor 4, sequence (Q13639 whole entry): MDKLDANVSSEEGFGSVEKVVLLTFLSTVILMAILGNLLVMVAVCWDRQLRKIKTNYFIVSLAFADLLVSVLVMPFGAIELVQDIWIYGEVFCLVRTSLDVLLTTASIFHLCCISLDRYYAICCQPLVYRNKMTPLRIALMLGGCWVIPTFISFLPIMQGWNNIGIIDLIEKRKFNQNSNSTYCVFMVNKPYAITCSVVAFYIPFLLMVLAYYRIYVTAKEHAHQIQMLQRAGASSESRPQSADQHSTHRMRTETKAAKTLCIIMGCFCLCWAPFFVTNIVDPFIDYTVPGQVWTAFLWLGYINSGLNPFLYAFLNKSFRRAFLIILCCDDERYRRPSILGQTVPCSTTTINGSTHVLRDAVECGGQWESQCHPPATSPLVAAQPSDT
5-hydroxytryptamine receptor 2A, sequence (P28223 whole entry): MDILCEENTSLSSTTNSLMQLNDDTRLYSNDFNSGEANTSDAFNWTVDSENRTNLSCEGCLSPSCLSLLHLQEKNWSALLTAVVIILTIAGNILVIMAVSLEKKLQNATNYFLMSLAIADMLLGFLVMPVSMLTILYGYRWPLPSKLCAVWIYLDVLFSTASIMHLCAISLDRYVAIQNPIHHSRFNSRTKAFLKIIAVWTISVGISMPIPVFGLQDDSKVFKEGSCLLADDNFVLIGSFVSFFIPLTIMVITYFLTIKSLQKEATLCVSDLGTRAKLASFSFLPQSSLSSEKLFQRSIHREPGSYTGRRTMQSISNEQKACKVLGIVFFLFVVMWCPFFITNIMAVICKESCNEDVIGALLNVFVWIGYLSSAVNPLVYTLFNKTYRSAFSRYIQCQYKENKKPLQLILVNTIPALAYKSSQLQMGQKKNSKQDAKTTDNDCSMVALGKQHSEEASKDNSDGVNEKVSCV

COC(=O)N1CCC(CN2CCC(CNC(=O)c3cccc4[nH]c(C(C)C)nc34)CC2)CC1
half-life [1]: 1.6 h | Cmax [2]: 464 ng/mL | Activity [3]: Non-toxic | Activity (Rattus norvegicus [4]): 0.23 mg/kg | Activity (Cavia porcellus): 40% | Ki [5]: 100 µM | Papp [6]: 54 ×10⁻⁶ cm/s | bioavailability [7]: 77% | Intrinsic activity [8]: 83% | AUC(0-t) [9]: 2280 ng·h/mL | Activity [10]: Non-toxic | pKb(app) [11]: 9.3 | AUC(0-t) [12]: 1240 ng·h/mL | inhibition [13]: < 50% | Cmax [14]: 818 ng/mL | inhibition [15]: < 50% | inhibition [16]: < 50% | bioavailability [17]: 63% | Activity (Homo sapiens): Active | half-life [18]: 1.43 h | half-life [19]: 12 h | inhibition [20]: < 50% | inhibition [21]: < 50% | Activity [22]: Non-toxic | inhibition [23]: < 50% | Activity (Rattus norvegicus [24]): Dose-dependent effect | ED50 (Rattus norvegicus [24]): 0.15 mg/kg | inhibition [25]: < 50% | inhibition [26]: < 50% | inhibition [27]: < 50% | half-life [28]: 3.5 h | inhibition [29]: < 50%
